# In ChEMBL document CHEMBL1151806, “Indolizidine, antiinfective and antiparasitic compounds from Prosopis glandulosa var. glandulosa” (J Nat Prod, 2009):
# The source made the active and inactive calls. The calls are words filed in the database; no cut-off is given here.
# Columns and labels:
# [1] = test system: Staphylococcus aureus; experiment: Antimicrobial activity against methicillin-resistant Staphylococcus aureus ATCC 43300 by NCCLS method; assay type: functional, organism-based
# Summary of the method: (§1)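 Samples serially diluted in 20% DMSO/saline, tested in duplicate. Inocula set by OD630: C. albicans RPMI pH 4.5, 1·10^4 CFU/mL; C. neoformans Sabouraud dextrose, 1·10^5; MRSA cation-adjusted Mueller-Hinton pH 7.3, 5·10^5; M. intracellulare 7H9/OADC + 5% Alamar Blue pH 7.3, 2·10^6; A. fumigatus RPMI pH 7.3 + 5% Alamar Blue, 3·10^4.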
# [2] = test system: Leishmania donovani; experiment: Antileishmanial activity against Leishmania donovani promastigotes after 48 hrs by alamar blue assay; assay type: functional, organism-based
# [3] = Selectivity index, IC50 for african green monkey (Cercopithecus aethiops) Vero cells to IC50 for chloroquine-sensitive Plasmodium falciparum D6; assay type: functional
# Summary of the method: (§2)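 Selectivity index = IC50 against VERO cells divided by IC50 against P. falciparum (D6 or W2, respectively), each from the corresponding in-house assay.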
# [4] = Selectivity index, IC50 for african green monkey (Cercopithecus aethiops) Vero cells to IC50 for […]; assay type: functional; summary of the method: as §2
# [5] = test system: Vero; experiment: Cytotoxicity against african green monkey Vero cells at 4760 ng/mL; assay type: cell-based, Chlorocebus sabaeus
# [6] = test system: Plasmodium falciparum; experiment: Antimalarial activity after 72 hrs against chloroquine-resistant Plasmodium falciparum W2 by pLDH activity; assay type: functional, organism-based; conditions: W2, 72 h
# Summary of the method: (§3)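 P. falciparum-infected red cells (2% parasitemia, 2% hematocrit) in RPMI-1640 with 10% human serum and 60 μg/mL amikacin, exposed to serial sample concentrations. Gassed with 90% N2/5% O2/5% CO2, incubated 37 °C for 72 h. Parasite LDH activity read colorimetrically with Malstat reagent.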
# [7] = test system: Mycobacterium intracellulare; experiment: Antimicrobial activity against Mycobacterium intracellular ATCC 23068 by alamar blue assay; assay type: functional, organism-based
# Summary of the method: as §1, with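 “3·10^4. Read at 630 nm or 544ex/590em before and after incubation.” for “3·10^4.”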
# [8] = test system: Aspergillus fumigatus; experiment: Antimicrobial activity against Aspergillus fumigatus ATCC 90906 by alamar blue assay; assay type: functional, organism-based; summary of the method: as §1
# [9] = test system: Candida albicans; experiment: Antimicrobial activity against Candida albicans ATCC 90028 by NCCLS method; assay type: functional, organism-based; summary of the method: as §1
# [10] = test system: Plasmodium falciparum; experiment: Antimalarial activity after 72 hrs against […] Plasmodium falciparum D6 by pLDH activity; assay type: functional, organism-based; conditions: D6, 72 h; summary of the method: as §3
# [11] = test system: Cryptococcus neoformans; experiment: Antimicrobial activity against Cryptococcus neoformans ATCC 90113 by NCCLS method; assay type: functional, organism-based; summary of the method: as §1
# [12] = test system: Aspergillus fumigatus; experiment: Antimicrobial activity against Aspergillus fumigatus ATCC 90906 by alamar blue assay in presence of 5% human serum; assay type: functional, organism-based
# [13] = test system: Candida albicans; experiment: Antimicrobial activity against Candida albicans ATCC 90028 by NCCLS method in presence of 5% human serum; assay type: functional, organism-based
# [14] = test system: Mycobacterium intracellulare; experiment: Antimicrobial activity against Mycobacterium intracellular ATCC 23068 by alamar blue assay in presence of 5% human serum; assay type: functional, organism-based
# [15] = test system: Staphylococcus aureus; experiment: Antimicrobial activity against methicillin-resistant Staphylococcus aureus ATCC 43300 by NCCLS method in presence of 5% human serum; assay type: functional, organism-based
# [16] = test system: Cryptococcus neoformans; experiment: Antimicrobial activity against Cryptococcus neoformans ATCC 90113 by NCCLS method in presence of 5% human serum; assay type: functional, organism-based
# [17] = test system: BT-549; experiment: Cytotoxicity against human BT549 cells after 48 hrs by neutral red assay; assay type: functional, cell-based; conditions: BT-549, 48 h
# Summary of the method: (§4)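 Cells seeded at 25,000/well, incubated 24 h, then exposed to samples for 48 h. Viable cells measured by Neutral Red uptake. IC50 from logarithmic plots of growth inhibition vs concentration. Doxorubicin positive control, DMSO vehicle control.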
# [18] = Toxicity in RBC assessed as hemolysis; assay type: cell-based; conditions: Erythrocyte
# [19] = test system: Vero; experiment: Cytotoxicity against african green monkey Vero cells after 48 hrs by neutral red assay; assay type: cell-based, Chlorocebus sabaeus; conditions: Chlorocebus sabaeus, Vero, 48 h; read-out: IC50; summary of the method: as §4
# [20] = test system: SK-OV-3; experiment: Cytotoxicity against human SKOV3 cells after 48 hrs by neutral red assay; assay type: functional, cell-based; conditions: SK-OV-3, 48 h; summary of the method: as §4
# [21] = test system: KB; experiment: Cytotoxicity against human KB cells after 48 hrs by neutral red assay; assay type: functional, cell-based; summary of the method: as §4
# [22] = test system: SK-MEL; experiment: Cytotoxicity against human SK-MEL cells after 48 hrs by neutral red assay; assay type: functional, cell-based; summary of the method: as §4
# [23] = test system: LLC-PK1; experiment: Cytotoxicity against pig LLC-PK1 cells after 48 hrs by neutral red assay; assay type: cell-based, Sus scrofa; conditions: Sus scrofa, LLC-PK1, 48 h; read-out: IC50; summary of the method: as §4
# [24] = Aspergillus fumigatus, ATCC 90906, read-out: IC50
# [25] = Candida albicans, ATCC 90028, read-out: IC50
smiles,measurement,setting,value
C[C@H]1N[C@@H](CCCCCCCCCCC2=C[C@@H](CCCCCCCCCC[C@@H]3CC[C@H](O)[C@@H](C)N3)[C@@H]3CCCN3C2)CC[C@H]1O.Cl.Cl,IC50,[1],3 µg/mL
same,IC50,[2],0.7 µg/mL
same,IC90,[2],1.2 µg/mL
same,Ratio IC50,[3],>12.5
same,Ratio IC50,[4],>16.4
same,IC50,[5],Non-toxic
same,IC50,[6],0.29 µg/mL
same,IC50,[7],10 µg/mL
same,IC50,[8]; [24],6.5 µg/mL
same,IC50,[9]; [25],7.5 µg/mL
same,IC50,[10],0.38 µg/mL
same,IC50,[11],0.85 µg/mL
same,MFC,[11],2.5 µg/mL
same,MIC,[11],1.25 µg/mL
C[C@@H]1N[C@H](CCCCCCCCCCC2=C[C@@H](CCCCCCCCCC[C@@H]3CC[C@@H](O)[C@H](C)N3)[C@@H]3CCCN3C2)CC[C@H]1O.Cl.Cl,IC50,[1],3 µg/mL
same,IC90,[2],7 µg/mL
same,Ratio IC50,[3],>7.9
same,Ratio IC50,[4],>8.5
same,IC50,[5],Non-toxic
same,IC50,[7],9.5 µg/mL
same,MIC,[7],20 µg/mL
same,IC50,[8],Not Active
same,IC50,[9],Not Active
same,IC50,[10],0.6 µg/mL
same,IC50,[11],2 µg/mL
C[C@@H]1N[C@H](CCCCCCCCCCC2=C[C@@H](CCCCCCCCCC[C@@H]3CC[C@@H](O)[C@H](C)N3)[C@@H]3CCCN3C2)CC[C@H]1O,Activity,[12],Active
same,Activity,[13],Active
same,Activity,[14],Active
same,Activity,[15],Active
same,MBC,[7],inactive
same,MFC,[8],inactive
same,MIC,[8],inactive
same,MFC,[9],inactive
same,MIC,[9],inactive
same,Activity,[16],Active
C[C@H]1N[C@@H](CCCCCCCCCCC2=C[C@@H](CCCCCCCCCC[C@@H]3CC[C@H](O)[C@@H](C)N3)[C@@H]3CCCN3C2)CC[C@H]1O,MBC,[1],inactive
same,Activity,[12],Active
same,Activity,[13],Active
same,Activity,[14],Active
same,Activity,[15],Active
same,MBC,[7],inactive
same,MIC,[7],inactive
same,MFC,[8],inactive
same,MFC,[9],inactive
same,MIC,[9],inactive
same,Activity,[16],Active
C[C@@H]1[C@H](O)[C@@H](C)/C=C/C=C/C=C/C=C/C=C/C=C/C=C/[C@H](O[C@@H]2O[C@H](C)[C@@H](O)[C@H](N)[C@@H]2O)C[C@@H]2O[C@](O)(C[C@@H](O)C[C@@H](O)[C@H](O)CC[C@@H](O)C[C@@H](O)CC(=O)O[C@H]1C)C[C@H](O)[C@H]2C(=O)O [AMPHOTERICIN B],IC50,[17],5.5 µg/mL
same,IC50,[18],3.9 µg/mL
same,IC50,[19],7.5 µg/mL
same,MIC,"[8]; Aspergillus fumigatus, ATCC 90906",0.63 µg/mL
same,IC50,[8]; [24],0.4 µg/mL
same,MIC,"[9]; Candida albicans, ATCC 90028",0.63 µg/mL
same,IC50,[9]; [25],0.35 µg/mL
same,IC50,[20],> 25 µg/mL
same,IC50,[21],> 25 µg/mL
same,IC50,[22],5 µg/mL
same,IC50,[11],0.45 µg/mL
C[C@@H]1CC[C@H]2[C@@H](C)C(=O)O[C@@H]3O[C@@]4(C)CC[C@@H]1[C@]32OO4 [ARTEMISININ],IC50,[23],0.6 µg/mL
same,IC50,[19],> 4.76 µg/mL
same,IC50,[5],Non-toxic
same,IC50,[10],0.016 µg/mL
CCN(CC)CCCC(C)Nc1ccnc2cc(Cl)ccc12 (configuration not stated) [CHLOROQUINE],IC50,[5],Non-toxic
